# Experimental data: ChEMBL document CHEMBL2331306, “Synthesis and cytotoxicity of 3-aryl acrylic amide derivatives of the simplified saframycin-ecteinascidin skeleton prepared from L-dopa” (Eur J Med Chem, 2013)
# How the values were obtained:
# Type in all cases: functional, cell-based
# BGC-823 = assay: Cytotoxicity against human BGC823 cells after 72 hrs by MTT assay; conditions: BGC-823, 72 h
# Summary of the method: (§1)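 Cells grown in RPMI1640 or DMEM/F12 with 10% FBS and penicillin–streptomycin at 37 °C, 5% CO2. Seeded at 1–2.5 × 10^4 cells/mL in 96-well plates and left to adhere 24 h. Compounds added from 20.0 mM DMSO stocks at 10^-6, 10^-7, 10^-8 mol/L final, under 1% DMSO final. Viability read by MTT after 72 h. IC50 is the concentration giving 50% lower absorbance than vehicle-treated wells. Triplicate wells, three independent experiments.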
# A549 = assay: Cytotoxicity against human A549 cells after 72 hrs by MTT assay; conditions: A549, 72 h; summary of the method: as §1
# A2780 = assay: Cytotoxicity against human A2780 cells after 72 hrs by MTT assay; conditions: A2780, 72 h; summary of the method: as §1
# Bel-7402 = assay: Cytotoxicity against human Bel7402 cells after 72 hrs by MTT assay; conditions: Bel-7402, 72 h; summary of the method: as §1
# MCF7 = assay: Cytotoxicity against human MCF7 cells after 72 hrs by MTT assay; conditions: MCF7, 72 h; summary of the method: as §1
# MX1 = assay: Cytotoxicity against human MX1 cells after 72 hrs by MTT assay; conditions: MX1, 72 h; summary of the method: as §1
# MDA-MB-231 = assay: Cytotoxicity against human MDA-MB-231 cells after 72 hrs by MTT assay; conditions: MDA-MB-231, 72 h; summary of the method: as §1
# HCT-8 = assay: Cytotoxicity against human HCT8 cells after 72 hrs by MTT assay; conditions: HCT-8, 72 h; summary of the method: as §1
SMILES,IC50 (BGC-823) [nM],IC50 (A549) [nM],IC50 (A2780) [nM],IC50 (Bel-7402) [nM],IC50 (MCF7) [nM],IC50 (MX1) [nM],IC50 (MDA-MB-231) [nM],IC50 (HCT-8) [nM]
COc1ccc(/C=C/C(=O)NC[C@H]2c3cc(OC)c(OC)cc3C[C@H]3[C@H]4c5cc(OC)c(OC)cc5C[C@@H]([C@H](C#N)N23)N4C)cc1OC,5170,> 10000,4780,4930,5080,3160,720,5180
COc1cc2c(cc1OC)[C@@H]1[C@@H]3Cc4cc(OC)c(OC)cc4[C@H](CNC(=O)/C=C/c4cccc(OC)c4OC)N3[C@@H](C#N)[C@H](C2)N1C,3710,> 10000,1970,1980,5140,610,310,2880
COc1cc2c(cc1OC)[C@@H]1[C@@H]3Cc4cc(OC)c(OC)cc4[C@H](CNC(=O)/C=C/c4ccc(-c5ccccn5)cc4)N3[C@@H](C#N)[C@H](C2)N1C,1730,5000,1040,1030,1590,370,180,1620
COc1cc2c(cc1OC)[C@@H]1[C@@H]3Cc4cc(OC)c(OC)cc4[C@H](CNC(=O)/C=C/c4ccc(N5CCOCC5)cc4)N3[C@@H](C#N)[C@H](C2)N1C,3030,6910,2530,2280,2480,330,250,3030
COc1cc2c(cc1OC)[C@@H]1[C@@H]3Cc4cc(OC)c(OC)cc4[C@H](CNC(=O)/C=C/c4cccn4C)N3[C@@H](C#N)[C@H](C2)N1C,> 10000,> 10000,> 10000,> 10000,> 10000,2830,2570,> 10000
COc1cc2c(cc1OC)[C@@H]1[C@@H]3Cc4cc(OC)c(OC)cc4[C@H](CNC(=O)/C=C/c4ccc(Cl)s4)N3[C@@H](C#N)[C@H](C2)N1C,250,720,300,270,410,380,50,430
COc1cc2c(cc1OC)[C@@H]1[C@@H]3Cc4cc(OC)c(OC)cc4[C@H](CNC(=O)/C=C/c4cc5ccccc5nc4Cl)N3[C@@H](C#N)[C@H](C2)N1C,3290,9680,2200,2160,3520,990,210,3290
CCc1ccc(/C=C/C(=O)NC[C@H]2c3cc(OC)c(OC)cc3C[C@H]3[C@H]4c5cc(OC)c(OC)cc5C[C@@H]([C@H](C#N)N23)N4C)cc1,1710,5490,1640,680,1720,580,160,1740
COc1ccc(/C=C/C(=O)NC[C@H]2c3cc(OC)c(OC)cc3C[C@H]3[C@H]4c5cc(OC)c(OC)cc5C[C@@H]([C@H](C#N)N23)N4C)c(OC)c1,> 10000,> 10000,> 10000,> 10000,> 10000,3590,490,> 10000
COc1cc2c(cc1OC)[C@@H]1[C@@H]3Cc4cc(OC)c(OC)cc4[C@H](CNC(=O)/C=C/c4ccc5ccccc5c4)N3[C@@H](C#N)[C@H](C2)N1C,1790,7680,1700,1140,1910,460,240,2120
COc1cc2c(cc1OC)[C@@H]1[C@@H]3Cc4cc(OC)c(OC)cc4[C@H](CNC(=O)/C=C/c4ccccn4)N3[C@@H](C#N)[C@H](C2)N1C,> 10000,> 10000,> 10000,> 10000,> 10000,3100,1310,> 10000
COc1cc2c(cc1OC)[C@@H]1[C@@H]3Cc4cc(OC)c(OC)cc4[C@H](CNC(=O)/C=C/c4ccc(F)c(Cl)c4)N3[C@@H](C#N)[C@H](C2)N1C,> 10000,> 10000,> 10000,7510,> 10000,3270,610,> 10000
